# Bioassay records: PubChem, several laboratories
# An excerpt weighted towards active compounds, which were near 1.9% of everything screened.
# Rce1 inh – yeast Rce1p protease inhibitors, primary screen, biochemical, fluorescence, cell-free homogeneous | calls only | AID 2563, 2010 | yeast membranes, quenched prenylated peptide cleavage fluorescence | CAAX prenyl protease 2 (Saccharomyces cerevisiae (strain ATCC 204508 / S288c)), Q03530 | actives 0.27% (n = 290,000);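 active means fall in fluorescence gain of 50% or more versus controls, with final raw signal at or below 3038400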;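 further: plate controls were neutral control wells for no effect and wells lacking membranes for full effect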
# Target sequence (Q03530 whole entry, looked up): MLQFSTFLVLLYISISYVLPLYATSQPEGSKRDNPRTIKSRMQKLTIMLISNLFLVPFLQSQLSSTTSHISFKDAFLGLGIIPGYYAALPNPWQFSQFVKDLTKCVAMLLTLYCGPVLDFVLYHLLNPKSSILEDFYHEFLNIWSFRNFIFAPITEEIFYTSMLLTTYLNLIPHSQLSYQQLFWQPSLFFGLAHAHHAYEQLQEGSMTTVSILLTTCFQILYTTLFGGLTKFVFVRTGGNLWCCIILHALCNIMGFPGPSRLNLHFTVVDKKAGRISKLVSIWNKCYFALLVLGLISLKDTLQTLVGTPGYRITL
# NadD block – inhibitors of S. aureus NadD, primary screen, biochemical, colorimetric, uHTS | Nicotinate-nucleotide adenylyltransferase NadD (Staphylococcus aureus N315) | purified NadD enzyme, colorimetric absorbance read-out | inhibition, % at 20 µM | actives 0.78% (n = 360,000); in the data active means inhibition above about 26%
# HCV core dimer – inhibitors of HCV core protein dimerization, primary screen, biochemical, TR-FRET, high-throughput. TR-FRET GST/Flag-core106 dimerization, 1536-well. inhibition, % at 5 µM. actives 0.33% (n = 300,000). AID 1899, 2009;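 active means inhibition above the mean of all tested compounds plus 3 SD, set per screening campaign, cut at about 45% in these data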
#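 Test system: GST/Flag-tagged HCV core106 proteins; Medium: KF-containing HEPES buffer, pH 7.45, DTT, CHAPS, BSA; Times: compound-protein-antibody incubation 4 h at 22.5 °C; Detection: TR-FRET 671 and 617 nm emission; Benchmarks: wells lacking GST-core106 and wells with excess unlabelled core106.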
# Pemphigus Ab inh – inhibitors of pemphigus antibody binding to DSG3, primary screen, biochemical, bead-based, flow cytometry, scFv-GFP; Desmoglein-3 (Homo sapiens), P32926; DSG3-coupled beads, scFv-anti-DSG3-GFP binding; active compounds read low; binding (percent of control), % at 10 µM; actives 0.48% (n = 310,000);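 active means binding more than 3 SD below its plate's average and above zero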;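 further: hits lower antibody fragment binding to DSG3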
# TbMetRS inhib – T. brucei MetRS inhibitors, primary screen, biochemical, luminescence; purified T. brucei MetRS, ATP depletion, Kinase-Glo luminescence; AID 624268, 2012; actives 0.4% (n = 360,000); inhibition, % at 11.9 µM; methionyl-tRNA synthetase (Trypanosoma brucei brucei);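 active means inhibition above a per-plate cutoff of the control wells' mean inhibition plus 3 SD, cut at about 5.5% in these data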;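 further: 0% = DMSO wells median and 100% = median of wells with control inhibitor compound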
#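 Dosing: 11.9 µM compound single dose, 0.9% DMSO; Assay system: purified T. brucei MetRS enzyme; Measured by: Kinase-Glo luciferase luminescence reporting remaining unconsumed ATP; Schedule: 15 min plus 2 h at 25 °C.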
# NadD inh conf – inhibitors of S. aureus NadD, confirmation, biochemical, colorimetric, single concentration; inhibition, % at 20 µM; shares compounds with NadD block; purified S. aureus NadD, colorimetric enzyme assay; AID 624309, 2012; actives 13% (n = 2,000); in the data active means inhibition mostly above about 42%, no sharp cut-off; inactive means mostly below about 42%
# * hit, by the source's call; i = inactive; x = not tested or not shown; + = active, no number; ! = a repeat was not active.
SMILES,Rce1 inh,NadD block,HCV core dimer,Pemphigus Ab inh,TbMetRS inhib,NadD inh conf
CC(=O)c1ccc(C(=O)Nc2ccc3c(c2)C(=O)NC3=O)cc1,i,-4,-6,104,0,x
CN(CC(=O)Nc1ccc(Cl)cc1)C(=O)CCNC(=O)c1ccc(Cl)cc1,x,-6,x,97,3,x
COc1ccccc1-n1c(=O)c(C#N)c(-c2ccc([N+](=O)[O-])cc2)c2cc(C(=O)c3ccccc3O)cnc21,i,38*,42,83,0,12
CC(C)C[C@H]1CN([C@@H](Cc2ccc(O)cc2)CN2CCC[C@@H]2CN2C(=O)C(=O)NC[C@@H]2Cc2ccccc2)C(=O)C(=O)N1CC1CCCCC1,x,31*,x,109,0,37
CC(=O)c1cccc(NC(=O)Nc2cccs2)c1,i,4,-5,109,0,x
COc1ccc(CNC(=S)N/N=C(\C)c2ccc(OC)cc2)cc1,i,-11,3,105,-1,x
O=C(c1ccco1)N1CCN(C2CN(Cc3ccccc3)S(=O)(=O)C2)CC1 (configuration not stated),x,-7,x,x,1,x
COc1ccc2[nH]c(C(=O)O)c(NS(=O)(=O)c3ccc(F)cc3)c2c1,i,-4,6,101,0,x
O=C(O)CSc1cc(C(=O)c2ccccc2O)cn2c(=O)c3c(-c4ccccc4)csc3nc12,i,38*,55*,99,0,57*
O=C(Nc1nc(-c2ccccc2)cs1)c1ccc2c(c1)S(=O)(=O)c1ccccc1C2=O,i,35*,-9,99,0,5
CCOc1cc(C2C3=C(CC(C)(C)CC3=O)N(CCOC)C3=C2C(=O)CC(C)(C)C3)ccc1OC,i,10,2,104,0,x
O=c1cc(CN2CCN(S(=O)(=O)c3cccc(Cl)c3)CC2)c2ccc(O)cc2o1,x,35*,x,88,0,41
COc1ccc(-c2c3c([nH]c(=S)c2C#N)CCC3)cc1,x,36*,x,84,-1,17
Cc1cccc2sc(NC(=O)C3CCN(S(=O)(=O)c4cc([N+](=O)[O-])ccc4Cl)CC3)nc12,i,46*,49*,93,-1,6
O=C(C1COc2ccccc2O1)N1CCc2ccccc21 (configuration not stated),i,-6,29,122,-1,x
Cc1ccc([N+](=O)[O-])cc1S(=O)(=O)Nc1ccc(-c2ccc(N3CCOCC3)nn2)cc1,i,12,6,97,0,x
CCOC(=O)c1nnn(-c2nonc2NC(C)=O)c1C,i,-6,-6,52*,1,x
CCOc1ccc(NC(=O)COc2ccc(OC)cc2)cc1,i,6,-7,114,0,x
Cc1cc2cc(CNC(=S)Nc3ccc(OC(F)(F)F)cc3)ccc2[nH]1,i,32*,-10,97,0,-1
Cn1c(N)c(C(=O)COC(=O)c2cc(C3CC3)nc3ccccc23)c(=O)n(Cc2ccccc2)c1=O,i,43*,6,104,0,7
O=C(O)c1cc(-c2ccc(N3CCOCC3)cc2)nn1-c1ccc(F)cc1F,+,1,-6,99,0,x
COc1ccc(C(=O)Nc2nc3c(s2)Cc2cc(OC)ccc2-3)cc1,i,38*,20,105,0,9
CC(=O)c1ccc(S(=O)(=O)N2CCN(C)CC2)cc1,i,-1,-4,x,0,x
CC(C)Cn1c(=O)c(C(=O)Nc2ccccc2S(N)(=O)=O)c(O)c2ccccc21,i,33*,0,103,0,65*
COc1ccc(Cl)cc1NC(=O)CN(C)C(=O)CN1C(=O)NC(C)(c2ccc3ccccc3c2)C1=O (configuration not stated),x,16,x,104,0,x
SMILES,Rce1 inh,NadD block,HCV core dimer,Pemphigus Ab inh,TbMetRS inhib,NadD inh conf
O=C(c1cc2sccc2n1Cc1ccc(F)cc1)N1CCN(c2nc3ccccc3s2)CC1,i,55*,3,104,0,32
Cc1ccc2[nH]c(=O)c(C3C(C#N)=C(N)Oc4c3ccc3cccnc43)cc2c1 (configuration not stated),x,45*,9,91,0,21
Cc1ccc2nc(-c3ccc(SCC(=O)N4CCc5ccccc54)nc3)[nH]c2c1,i,13,-29,x,1,x
COc1ccc(-c2csc(NC(=O)c3cc(-c4cccs4)nc4ccccc34)n2)c(OC)c1,i,34*,4,95,0,10
COc1ccccc1NC(=O)c1c(Nc2ccccc2C)sc(C(=O)Nc2cccc(Cl)c2)c1N,i,35*,24,90,-1,47*
CCCCCCc1cc2cc(/C(N)=N/NC(=O)c3ccncc3)c(=O)oc2cc1O,x,61*,x,110,-1,8
CCCCn1c(-c2ccc(Cl)c(Cl)c2)nc2cc3[nH]c(=O)c(C(C)C)nc3cc21,i,38*,21,x,-1,16
COc1ccc(C)cc1NC(=O)CCC(=O)Nc1ccc2nc(N3CCN(C)CC3)cc(C)c2c1,+,x,7,x,x,x
Cc1ccc(S(=O)(=O)Nc2cccc(-c3ccc(N4CCCCCC4)nn3)c2)cc1C,i,42*,12,86,-1,36
CC(C)C[C@H]1CNC(=S)N1C[C@H]1CCCN1C[C@H](Cc1ccc(O)cc1)N1C[C@H](Cc2ccc(O)cc2)N(CC2CCCCCC2)C1=S,x,44*,x,x,0,17
COCc1cc(=O)n2[nH]c(N)nc2n1,i,-4,0,99,0,x
CC(C)(C)c1ccc(C(=O)N/C(=C\c2cccc([N+](=O)[O-])c2)C(=O)Nc2cccc(C(=O)O)c2)cc1,i,31*,15,103,-1,45
O=C(CCCOc1ccc(Cl)cc1Cl)Nc1ncccn1,i,2,4,97,1,x
O=c1[nH]c2cc([N+](=O)[O-])ccc2c2cc(Br)ccc12,x,38*,x,110,0,11
